The test system of assay [1] is FaDu. Put plainly: Synergistic antiproliferative activity against human FADU cells assessed as fractional inhibition at 0.5 uM preincubated for 1 hr followed by irradiation with 10 Gy IR and measured after 6 days by MTT assay (reference value: 0.388). Type of assay: functional. The method, boiled down: (§1)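 FaDu or SCC-25 cells were grown in DMEM with 10% FBS at 37 °C and 5% CO2. They were seeded at 1000 cells/well in 96-well plates for 24 h, then dosed with compound (fresh DMSO stock diluted in medium) or vehicle. After 1 h, X-rays were given with a sliding 5 mm lead shield, so one plate held 0, 2.5, 5 and 10 Gy columns. After 6 days, MTT (0.5 mg/mL, 45 min) was added, then DMSO, and A570 was read. Values were normalised to the unirradiated vehicle control. Fractional inhibition = 1 − surviving fraction.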

In assay [2] the test system is SCC-25. Put plainly: Synergistic antiproliferative activity against human SCC25 cells assessed as combination index at 5 uM preincubated for 1 hr followed by irradiation with 10 Gy IR and measured after 6 days by MTT assay. The format is functional. The method, boiled down: (§2)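 SCC-25 cells grown in DMEM with 10% FBS at 37 °C, 5% CO2, seeded 1000 cells/well in 96-well plates and left 24 h. Drug in DMSO, diluted in complete medium, added 1 h before X-irradiation. A movable 5 mm lead shield gave 0, 2.5, 5 or 10 Gy on one plate. After 6 days, MTT readout at 570 nm. Combination index by Chou–Talalay from viability data.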

In assay [3] the test system is FaDu. Put plainly: Synergistic antiproliferative activity against human FADU cells assessed as reduction in cell viability at 1 uM preincubated for 1 hr followed by irradiation with 5 Gy IR and measured after 6 days by MTT assay relative to control. The format is functional. Conditions: light or radiation study. The method, boiled down: as §1
Assay [4] relates to SCC-25. Put plainly: Synergistic antiproliferative activity against human SCC25 cells assessed as fractional inhibition at 0.5 uM preincubated for 1 hr followed by irradiation with 10 Gy IR and measured after 6 days by MTT assay (reference value: 0.347). Type of assay: functional. The method, boiled down: (§3)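 SCC-25 cells seeded 1000/well in 96-well plates in DMEM/10% FBS and left 24 h. Drug or vehicle added, then after 1 h X-irradiated to 2.5, 5 or 10 Gy on one plate using a shifted lead shield. Plates incubated 6 days, then MTT (0.5 mg/mL, 45 min), DMSO solubilisation, absorbance at 570 nm. Fractional inhibition = 1 − fraction of surviving cells.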

For assay [5], the system named is FaDu. Put plainly: Inhibition of cell migration in human FADU cells at 0.5 uM incubated for 12 and 24 hrs by microscopic analysis. The format is functional, cell-based. The method, boiled down: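 Scratch assay: 10^5 cells/well were grown to confluence in 12-well plates, with mitomycin C to block proliferation. Cells were treated with compound for 24 h, with or without 5 Gy IR, then scratched with a pipette tip, washed with PBS and given fresh medium. Imaging was at 0, 6, 12 and 24 h. % migration = gap decrease relative to the 0 h gap.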

The test system of assay [6] is FaDu. Put plainly: Antiproliferative activity against human FADU cells assessed as reduction in cell viability at 1 uM after 6 days by MTT assay relative to control. Type of assay: functional. Conditions: 144 h. The essentials:
as §1

The test system of assay [7] is FaDu. Put plainly: Synergistic antiproliferative activity against human FADU cells assessed as fractional inhibition at 0.05 uM preincubated for 1 hr followed by irradiation with 5 Gy IR and measured after 6 days by MTT assay (reference value: 0.097). Type of assay: functional. The essentials:
as §1

For assay [8], the system named is FaDu. Briefly: Synergistic antiproliferative activity against human FADU cells assessed as reduction in cell viability at 1 uM preincubated for 1 hr followed by irradiation with 2.5 Gy IR and measured after 6 days by MTT assay relative to control. Type of assay: functional. The note with it: light or radiation study. The essentials:
as §1

The subject of assay [9] is SCC-25. Briefly: Synergistic antiproliferative activity against human SCC25 cells assessed as combination index at 0.05 uM preincubated for 1 hr followed by irradiation with 10 Gy IR and measured after 6 days by MTT assay. The format is functional. The method, boiled down:
as §2

In assay [10] the test system is SCC-25. Briefly: Synergistic antiproliferative activity against human SCC25 cells assessed as fractional inhibition at 5 uM preincubated for 1 hr followed by irradiation with 2.5 Gy IR and measured after 6 days by MTT assay (reference value: 0.011). Type of assay: functional. The method, boiled down: as §3
The subject of assay [11] is FaDu. Briefly: Antiproliferative activity against human FADU cells assessed as fractional inhibition at 5 uM after 6 days in absence of irradiation by MTT assay. Type of assay: functional. The essentials:
as §1

Assay [12] deals with FaDu. Briefly: Synergistic induction of cell cycle arrest in human FADU cells assessed as decrease in CDK1 at 0.5 uM followed by irradiation with 5 Gy IR incubated for 48 hrs by immunoblot analysis. The format is functional, cell-based. The method, boiled down:
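FaDu cells received drug, 5 Gy IR, or both; vehicle-only controls. Lysates collected after 48 h and immunoblotted with primary antibodies to NRF2, cyclin B1, CDK1, Bax and Bcl-2. Membranes stripped and reprobed for beta-actin as loading control.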

In assay [13] the test system is FaDu. Briefly: Synergistic antiproliferative activity against human FADU cells assessed as fractional inhibition at 5 uM preincubated for 1 hr followed by irradiation with 5 Gy IR and measured after 6 days by MTT assay (reference value: 0.097). The format is functional. The method, boiled down: as §1
The test system of assay [14] is FaDu. Briefly: Selectivity ratio of IC50 for antiproliferative activity against human FADU cells assessed as reduction in colony formation unit to IC50 for antiproliferative activity against human FADU cells assessed as reduction in colony formation unit followed by irradiation with 5 Gy IR. Type of assay: functional.
The test system of assay [15] is FaDu. Briefly: Synergistic antiproliferative activity against human FADU cells assessed as combination index at 0.005 uM preincubated for 1 hr followed by irradiation with 2.5 Gy IR and measured after 6 days by MTT assay. The format is functional. The method, boiled down:
(§4)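 Combination index was calculated by the Chou–Talalay median-effect method from the 6-day MTT viability data of the single-plate compound/X-ray (2.5, 5, 10 Gy) design. CI < 1 denotes synergy, CI = 1 additivity and CI > 1 antagonism.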

The subject of assay [16] is SCC-25. Put plainly: Synergistic antiproliferative activity against human SCC25 cells assessed as fractional inhibition at 0.05 uM preincubated for 1 hr followed by irradiation with 2.5 Gy IR and measured after 6 days by MTT assay (reference value: 0.011). The format is functional. The essentials:
as §3

Assay [17] relates to FaDu. Briefly: Synergistic antiproliferative activity against human FADU cells assessed as fractional inhibition at 0.05 uM preincubated for 1 hr followed by irradiation with 10 Gy IR and measured after 6 days by MTT assay (reference value: 0.388). Type of assay: functional. The method, boiled down: as §1
Assay [18] has as its system SCC-25. Briefly: Synergistic antiproliferative activity against human SCC25 cells assessed as fractional inhibition at 0.5 uM preincubated for 1 hr followed by irradiation with 2.5 Gy IR and measured after 6 days by MTT assay (reference value: 0.011). The format is functional. The essentials:
as §3

For assay [19], the system named is FaDu. Briefly: Synergistic antiproliferative activity against human FADU cells assessed as combination index at 5 uM preincubated for 1 hr followed by irradiation with 10 Gy IR and measured after 6 days by MTT assay. Type of assay: functional. The method, boiled down:
as §4

The subject of assay [20] is FaDu. Put plainly: Synergistic antiproliferative activity against human FADU cells assessed as reduction in colony formation unit followed by irradiation with 5 Gy IR and measured after 10 to 14 days by crystal violet staining based assay. The format is functional, cell-based.
Assay [21] concerns FaDu. Put plainly: Induction of apoptosis in human FADU cells assessed as increase in Bax at 0.5 uM followed by irradiation with 5 Gy IR incubated for 48 hrs by immunoblot analysis. Type of assay: functional, cell-based. The method, boiled down: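 FaDu cells received compound at 0.5 μM, 5 Gy IR, or both. After 48 h, lysates were immunoblotted for NRF2, cyclin B1, CDK1, Bax and Bcl-2. Membranes were then stripped and reprobed for β-actin as the loading control.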

pIC50: −log10 of the molar value. Active and inactive are the calls of the source. No cut-off for these calls is given here.

Consider `COc1ccc2c(c1)N(CCO)C1=C(C(=O)OC1)C2c1ccccc1` (configuration not stated), for which the “fractional inhibitory concentration index (FICI)” value with FaDu [1] stood at 0.613; in the assay with SCC-25 [4], 0.713; in the assay with FaDu [7] it was 0.239; in the assay with SCC-25 [10] it was 0.531; in the assay on FaDu [11], 0.437; in the assay with FaDu [13], 0.633. For the same compound, the entries for the “fractional inhibitory concentration index (FICI)” value in the assay on SCC-25 [16], in the assay on FaDu [17] and with SCC-25 [18] were 0.74, 0.452 and 0.452, respectively. The CI with SCC-25 [2] is reported as 1.017; in the assay with SCC-25 [9], 1.056; in the assay with FaDu [15], 0.406; in the assay on FaDu [19], 0.314. The inhibition at 1 µM in the assay on FaDu [3] worked out at 48%; in the assay on FaDu [6], 20%; in the assay on FaDu [8] it was 30%. For the same compound, the inhibition result in the assay on FaDu [5] is “inactive”. In addition, the result in the assay on FaDu [12] and in the assay with FaDu [21] was Active. In addition, the “Ratio IC50” value with FaDu [14] came to 13. Also, in the assay on FaDu [20], the inhibition result is “Dose-dependent effect”. Further, the pIC50 with FaDu [20] (light or radiation study) is 6.30.
